Source: PubChem
GalR3 antag = human GalR3 antagonism. HEK293 GalR3-CNG cAMP membrane potential fluorescence; galR3 body fused to GalR1 C-terminus. 360,000 compounds, 0.44% hits. inhibition, % at 3 µM. O60755;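 active means inhibition above the screen-wide average plus 3 SD, cut at about 13% in these data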;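 further: forskolin and galanin both at EC90 stimulate the cells; cAMP rise reported by CNG channel membrane potential dye signal; 0% = forskolin plus galanin with DMSO and 100% = forskolin alone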
Target sequence (O60755 1-299 limits assumed): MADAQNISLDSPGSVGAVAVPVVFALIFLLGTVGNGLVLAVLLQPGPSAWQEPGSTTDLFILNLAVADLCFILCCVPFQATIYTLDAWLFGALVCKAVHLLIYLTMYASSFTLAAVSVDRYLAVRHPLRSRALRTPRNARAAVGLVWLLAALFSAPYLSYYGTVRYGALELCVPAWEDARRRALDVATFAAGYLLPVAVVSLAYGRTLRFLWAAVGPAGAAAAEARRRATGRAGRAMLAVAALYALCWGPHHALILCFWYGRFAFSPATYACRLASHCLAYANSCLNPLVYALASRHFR
NR2E3 ag-1 = agonists of human NR2E3 nuclear receptor. Q9Y5X4. 360,000 compounds, 0.35% hits. CHO-S Gal4-NCOR/VP16-NR2E3 two-hybrid, luciferase. inhibition of corepressor binding, % at 3.98 µM;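 active means inhibition above the mean of all tested compounds plus 3 SD, cut at about 70% in these data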;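 further: 0% = DMSO with NR2E3 transfected cells and 100% = cells lacking NR2E3 construct; higher means lower luciferase signal from less NR2E3 corepressor binding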
Target sequence (Q9Y5X4 whole entry, looked up, the tested form may be a part): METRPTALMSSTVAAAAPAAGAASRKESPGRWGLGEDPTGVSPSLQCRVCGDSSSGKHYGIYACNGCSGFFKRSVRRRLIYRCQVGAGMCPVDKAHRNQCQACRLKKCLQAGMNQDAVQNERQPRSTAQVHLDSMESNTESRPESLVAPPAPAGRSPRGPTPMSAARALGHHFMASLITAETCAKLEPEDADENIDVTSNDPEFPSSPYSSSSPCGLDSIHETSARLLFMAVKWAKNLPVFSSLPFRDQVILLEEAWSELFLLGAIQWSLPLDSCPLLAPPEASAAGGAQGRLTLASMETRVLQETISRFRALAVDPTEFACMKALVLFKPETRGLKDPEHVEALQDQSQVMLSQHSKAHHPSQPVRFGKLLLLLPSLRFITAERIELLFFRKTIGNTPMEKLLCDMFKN
GAA850 FXN act = increases GAA850 frataxin promoter reporter activity | activation, % at 6 µM | 360,000 compounds, 0.56% hits | HEK293 lucGAA850 FXN promoter luciferase reporter, 24 h; percent of 10 µM SAHA response;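 active means activation above the average of all compounds screened plus 3 SD, cutoff fixed separately per campaign, cut at about 7.5% in these data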;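 further: 0% = DMSO wells and 100% = 10 µM SAHA wells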
V-ATPase pH = yeast V-ATPase proton transport regulation by pHLuorin | S. cerevisiae, pHLuorin cytosolic pH fluorescence | response, % at 10 µM | 350,000 compounds, 0.37% hits | AID 504577; in the data active means response mostly above about 7.3%, no sharp cut-off; inactive means mostly below about 5.4%; further: actives read high
NR2E3 ag-2 = activates human photoreceptor nuclear receptor NR2E3 | Q9Y5X4 | 320,000 compounds, 0.12% hits | inhibition of corepressor binding, % at 4.78 µM | AID 2300 | GST-NR2E3/biotin-RetCOR TR-FRET, 1536-well;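 active means percent inhibition above the cutoff of mean plus 3 SD of all tested compounds, set per screening campaign, cut at about 20% in these data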;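 further: 0% = DMSO wells and 100% = biotin wells as full block of FRET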
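System: GST-tagged NR2E3 plus biotinylated RetCOR corepressor; Amount: 1.35 nM GST-tagged NR2E3 final; Dosing: single nominal compound dose of 4.8 µM; Schedule: 5 h incubation at 4 °C; Technique: TR-FRET with europium anti-GST and streptavidin-D2, 340 nm excitation; Controls: biotin wells as high control, 0.6% DMSO wells as low control.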
HIV Env fusion = HIV envelope-mediated fusion inhibition; HeLa-JRFL Env/CEM21 cell fusion, luciferase; inhibition, % at 12.3 µM; 360,000 compounds, 1.1% hits; AID 651610;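 active means mean replicate inhibition score of at least 50 and every replicate individually at or above 50; inconclusive means only one of the two criteria met; inactive means mean below 50 and not all replicates reaching 50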;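 further: 0% = plate neutral controls and 100% = maraviroc near 300 nM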
NR2E3 ag conf = NR2E3 agonism confirmed in two-hybrid assay; shares compounds with NR2E3 ag-1; CHO-S mammalian two-hybrid NR2E3-NCOR, luciferase luminescence; inhibition, % at 3.98 µM; 2,300 compounds, 51% hits; AID 624378;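 active means average inhibition above a cutoff equal to the mean inhibition of all tested compounds plus one SD, cut at about 70% in these data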;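 further: 0% = DMSO in NR2E3 cells and 100% = DMSO in cells lacking NR2E3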
VP16 counter = reduces GAL4-VP16 reporter signal in NR2E3 counterscreen. shares compounds with NR2E3 ag-1. 2,300 compounds, 29% hits. inhibition, % at 3.98 µM. CHO-S GAL4-VP16 luciferase reporter, luminescence. AID 624379;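 active means mean inhibition above a cutoff equal to the average over all tested compounds plus one standard deviation, cut at about 70% in these data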;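 further: luciferase from a UAS reporter driven by GAL4-VP16 transactivation; 0% = DMSO with VP16-transfected cells and 100% = DMSO with cells lacking VP16; higher means less reporter light so more repression of VP16 activity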
* marks the source's active call; other numbers are inactive results; ? = inconclusive; . = no result given; [ ] = dose if it differs, or a comment. Shown are actives, neighbours in structure and some others; about 2.2% of the full set was active somewhere.

SMILES | GalR3 antag | NR2E3 ag-1 | GAA850 FXN act | V-ATPase pH | NR2E3 ag-2 | HIV Env fusion | NR2E3 ag conf | VP16 counter
O=C(NCCC1=CCCCC1)c1ccc(=O)oc1 | -6 | 8 | 2 | 7 | -1 | -64 | . | .
C[C@H](CO)N1C[C@H](C)[C@@H](CN(C)C(=O)c2ccccn2)Oc2ncc(Br)cc2C1=O | . | . | . | . | . | 5[16.7 µM] | . | .
O=C(Nc1ccc(Cl)cc1)c1cc2c(cc1O)[nH]c1ccccc12 | -4 | 101* | -1 | -2 | -1 | 62* | 99* | 90*
CC1Cc2cc(S(=O)(=O)NCCc3ccccc3)ccc2N1C(=O)C1CC1 (stereo not given) | -7 | 50 | 1 | -3 | -1 | -2 | 71* | 57
COc1ccc(OC)c(-c2cc(C(=O)NCCCn3ccnc3)no2)c1 | -4 | 17 | 6 | -1 | 2 | -44 | . | .
CCCNC(=O)N[C@@H]1CC[C@@H](CCNS(=O)(=O)c2cccc(F)c2)O[C@@H]1CO | . | . | . | . | . | -10[16.7 µM] | . | .
CC(=NNC(=S)N1CC2CCC(CC2)C1)c1ccccn1 | -5 | 87* | -7 | 3 | . | 9 | -37 | -9
Cc1cccc(N2CCN(C(=O)CSCc3c(C)noc3C)CC2)c1C | . | 68 | -4 | 3 | 0 | . | 87* | 68
O=C(Nc1ccccc1SC(=O)c1ccccc1)c1ccccc1 | -5 | -82 | 2 | -2 | . | -47 | . | .
COc1cc(NC(=O)c2cc3ccccc3cc2O)c(OC)cc1Cl | -9 | -55 | -4 | -4 | -1 | 33 | . | .
COc1ccc(C(=O)Cn2c(C(C)=O)nc3ccccc32)cc1 | -7 | 63 | -12 | 4 | . | 8 | 15 | 8
Cc1ccc(S(=O)(=O)N2CC3(C)CN(S(=O)(=O)c4ccc(C)cc4)CC(C)(C2)C3)cc1 | -5 | -19 | -3 | 3 | 3 | . | . | .
Cc1ccc(NS(=O)(=O)c2cc(Br)cnc2N)c(Cl)c1 | -6 | -11 | 1 | 3 | 2 | -4 | . | .
Cc1ccc(C(=O)Sc2cccccc2=O)cc1 | -10 | 101* | -15 | 7 | -3 | 20 | -22 | -82
COCC(=O)Nc1ccc2c(c1)[C@H]1C[C@H](CC(=O)NCc3cccc(F)c3)O[C@H](CO)[C@H]1O2 | . | . | . | . | . | 7[16.7 µM] | . | .
C[C@@H](NC(=O)C[C@H]1CC[C@H](NC(=O)C2CC2)[C@@H](CO)O1)c1ccccc1 | . | . | . | . | . | 2[16.7 µM] | . | .
C[C@H]1CCCCO[C@@H](CN(C)CC2CCCCC2)[C@@H](C)CN([C@@H](C)CO)C(=O)c2cc(NS(=O)(=O)c3ccc(F)cc3)ccc2O1 | . | . | . | . | . | 7[16.7 µM] | . | .
O=C(c1cc(COc2cccc(C(F)(F)F)c2)on1)N1CCC(Oc2cccnc2)CC1 | -3 | 78* | 1 | -4 | -2 | 31 | 92* | 75*
COc1cccc(CNS(=O)(=O)c2ccc3c(c2)CC(C)N3C(=O)C2CC2)c1 (stereo not given) | -7 | 61 | -1 | -4 | 0 | 13 | 56 | 36
Cc1cc(C)nc(SCC(=O)Nc2sc3c(c2C#N)CCC(C)C3)n1 (stereo not given) | -4 | 71* | -2 | -2 | -3 | . | 74* | 77*
CCCS(=O)(=O)N1CCCC(c2nc(-c3cccc(OC)c3)no2)C1 (stereo not given) | -8 | -20 | 0 | -1 | 2 | . | . | .
S=C(c1ccc(-c2cccc(Cl)c2)o1)N1CCOCC1 | 1 | -116 | 6 | 8 | 9 | . | . | .
CCCCC(Nc1ncnc2ccccc12)C(=O)O (stereo not given) | 1 | -20 | 0 | -5 | 0 | -92 | . | .
C[C@@H]1CN([C@H](C)CO)C(=O)c2cc(-c3ccc(F)cc3)cnc2O[C@H]1CN(C)CC1CCCC1 | . | . | . | . | . | 22[16.7 µM] | . | .
CC(=O)[C@]12O[C@]3(COC[C@H](c4ccccc4)N3C1=O)[C@@H]1C(=O)N(C)C(=O)[C@@H]12 | . | . | . | . | . | 1[16.7 µM] | . | .
SMILES | GalR3 antag | NR2E3 ag-1 | GAA850 FXN act | V-ATPase pH | NR2E3 ag-2 | HIV Env fusion | NR2E3 ag conf | VP16 counter
CC(=O)OC1c2ccccc2C(=O)N1Cc1ccccc1 (stereo not given) | . | 75* | 4 | 6 | -2 | 13 | -1 | 3
CN1C(=O)c2cc(NC(=O)Nc3ccccc3F)ccc2OC[C@@H]2O[C@@H](CC(=O)NCCc3ccncc3)CC[C@@H]21 | . | . | . | . | . | 11[16.7 µM] | . | .
CCc1ccc(NS(=O)(=O)c2ccc(OC)c3ncccc23)cc1 | -10 | 0 | 2 | -1 | -1 | 0 | . | .
O=C1NC(=S)S/C1=C\c1cc(Cl)ccc1Cl | -2 | 81* | 1 | 0 | . | -8 | 99* | 69
CCOC(=O)c1c(C)n(C)c2cc(Br)c(O)c(O)c12 | 1 | -23 | 2 | 1 | -3 | -19 | . | .
Cc1cccnc1CN1CCN(C(=O)c2cc(COc3ccc4ncccc4c3)on2)CC1 | 5 | 78* | -1 | -4 | -6 | 39 | 99* | 88*
Cc1cc(C)cc(N=c2c([N+](=O)[O-])nn(-c3ccc4c(c3)OCCO4)n2O)c1 | 1 | 50 | -1 | 4 | -5 | 65* | 61 | 12
CCC(=O)Nc1ccc2c(c1)C(=O)N(C)[C@@H]1CC[C@H](CC(=O)NCCc3ccncc3)O[C@H]1CO2 | . | . | . | . | . | -9[16.7 µM] | . | .
CC(C)NC(=S)N/N=C/c1cc(Br)ccc1O | -4 | 72* | 2 | -3 | 1 | 20 | -61 | -36
COCCCNC(=S)N1CCN(c2nc(-c3ccc(Cl)cc3)cs2)CC1 | -7 | 65 | -2 | -3 | . | 42 | 73* | 53
CCC1CCCCN1C(=O)c1cc(COc2ccc(-n3cncn3)cc2)on1 (stereo not given) | -5 | 60 | 0 | 1 | 1 | -2 | 47 | 60
CC1(Cc2ccc(OC(F)(F)F)cc2)C(=O)Nc2ccc(S(=O)(=O)NC3CCCCC3)cc21 (stereo not given) | -3 | 85* | 1 | . | . | 9 | 51 | 23
OCC1OC(n2cnc3c(NCc4ccccc4O)ncnc32)C(O)C1O (stereo not given) | -8 | 72* | 1 | 4 | . | 39 | 51 | 49
CO[C@@H]1CN(C)C(=O)c2cc(NC(C)=O)ccc2OC[C@@H](C)N(C(=O)c2ccccn2)C[C@H]1C | . | . | . | . | . | -46[16.7 µM] | . | .
Cc1noc(C)c1S(=O)(=O)Nc1ccc2c(c1)C(=O)N([C@H](C)CO)C[C@@H](C)[C@@H](CN(C)C(=O)c1ccccc1)OCCCC[C@@H](C)O2 | . | . | . | . | . | -34[16.7 µM] | . | .
CC(=O)Nc1ccc(S(=O)(=O)NCCSCc2ccccc2Cl)cc1 | -2 | 71* | -1 | 5 | 4 | . | 82* | 65
CC(OCC(O)CN1CCN(S(=O)(=O)c2ccc(Cl)cc2)CC1)c1ccc(Cl)cc1 (stereo not given) | -8 | 51 | -2 | 1 | . | 30 | 59 | 45
